Experimental data of several laboratories.
Each line is one published result; the experiments were not run side by side.

CN[C@H](CC(C)C)C(=O)N[C@H]1C(=O)N[C@@H](CC(N)=O)C(=O)N[C@H]2C(=O)NC3C(=O)N[C@H](C(=O)N[C@H](C(=O)NCCC[N+](C)(C)C)c4cc(O)cc(O)c4-c4cc3ccc4O)[C@H](O)c3ccc(c(Cl)c3)Oc3cc2cc(c3OC2OC(CO)C(O)[C@H](O)[C@@H]2O[C@H]2CC(C)(NCc3ccc(-c4ccc(Cl)cc4)cc3)[C@H](O)[C@H](C)O2)Oc2ccc(cc2Cl)[C@H]1O (some centres unmarked)  Vd (mouse, plasma; intravenous, 10 mg/kg): 1.25 L/kg
C=CCNc1c(O)cc2c(O)c1C[C@@H](C)C[C@H](OC)[C@H](O)[C@@H](C)/C=C(\C)[C@H](OC(N)=O)[C@@H](OC)/C=C\C=C(/C)C(=O)N2  half-life (human, plasma; intravenous, 400 mg/m², patients, infusion): 136 min
Cc1nc([C@@](C)(CC2CC2)NC(=O)c2cc(OCC(F)(F)F)c(C3CC3)cn2)no1  Vd (C57BL/6 mouse, plasma; intravenous): 4 L/kg
CC(=C/C=C/C(C)=C/C(=O)O)/C=C1\CCCc2ccccc21  half-life (human, plasma; oral, 10 mg, single dose, fasted, healthy volunteers): 346 min
Cc1nonc1Cn1nnc2c(N3CC[C@H](O)C3)nc(C(C)(C)C)nc21  Vd (C57BL/6 mouse, plasma; intravenous): 4.1 L/kg
N=C(N)NCCC[C@@H](NC(=O)[C@@H](N)Cc1ccccc1)C(=O)N[C@@H](Cc1ccccc1)C(=O)N[C@@H](CCCCN)C(N)=O  half-life (human, plasma; subcutaneous, 25 mg, multiple doses, once daily, patients): 240 min
COc1cc(C(=O)NC2CCN(C)CC2)c(F)cc1Nc1ncc(C(F)(F)F)c(Oc2cccc3c2C(=O)N(C)C3)n1  half-life (human, plasma; oral, 25 mg, multiple doses, once daily, patients): 1670 min
CCN(CC)CCCC[C@H](NC(=O)[C@H](CC(C)C)NC(=O)[C@H](C)NC(=O)[C@H](Cc1ccccc1)NC(=O)c1ccc(C(C)(C)C)cc1)C(=O)N[C@@H](CO)C(=O)OC  Vd (male Swiss mouse, blood; intravenous, 3 mg/kg): 0.19 L/kg
Nc1ncnc2c1ncn2[C@@H]1O[C@@H]2COP(=O)([S-])O[C@@H]3[C@H](O)[C@@H](COP([O-])(=S)O[C@H]2[C@H]1O)O[C@H]3n1cnc2c(N)ncnc21.[Na+].[Na+] (some centres unmarked)  half-life (chemical stability, HPLC; bovine, serum): 4020 min
COc1ccc(NC(=O)N2CCCCN3[C@H](CN(C)C)[C@H](c4ccc(C#Cc5ccccc5)cc4)[C@@H]3C2)cc1  Vd (mouse, plasma; intravenous): 29 L/kg
CCCCCCCC(=O)NC[C@H](NC(=O)[C@H](CO)NC(=O)CN)C(=O)N[C@@H](Cc1ccccc1)C(=O)N[C@@H](CC(C)C)C(=O)N[C@@H](CO)C(=O)N1CCC[C@H]1C(=O)N[C@@H](CCC(=O)O)C(=O)O  compound remaining (chemical stability; PBS; 1 mM, 24 h, pH 7.4): 100%
